Measurements from ChEMBL document CHEMBL1155677, “Inhibitory effects on HIV-1 protease of constituents from the wood of Xanthoceras sorbifolia” (J Nat Prod, 2000).
pIC50: −log10 of the molar value.

Columns and labels:
[1] = molecular target: Protease (Human immunodeficiency virus 1) (UniProt Q9YQ12); assay: Inhibition of HIV1 protease at 100 ug/ml
Summary of the method: (§1)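 HIV-1 protease inhibition was measured with a commercial HIV protease assay kit, which supplied both the enzyme and the reagents. Acetyl pepstatin from the same kit served as the positive control. The assay was run and percent inhibition calculated by a previously published procedure. Fractions were tested at 100 µg/mL.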

[2] = molecular target: Protease (Human immunodeficiency virus 1, UniProt Q9YQ12); assay: Inhibition of HIV1 protease; summary of the method: as §1
Protease, sequence (Q9YQ12 whole entry): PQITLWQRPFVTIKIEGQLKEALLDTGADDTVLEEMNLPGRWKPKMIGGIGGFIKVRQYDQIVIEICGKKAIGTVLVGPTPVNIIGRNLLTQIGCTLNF

Protease (Human immunodeficiency virus 1), sequence (Q9YQ12 as listed by the source): as the sequence (Q9YQ12 whole entry) above

| inhibition [1] | pIC50 [2] | SMILES |
| --- | --- | --- |
| 89% | 3.93 | Oc1cc(O)c2c(c1)O[C@@]1(c3cc(O)c(O)c(O)c3)Oc3cc(O)c4c(c3[C@@H]2[C@H]1O)O[C@H](c1ccc(O)c(O)c1)[C@H](O)C4 |
| -2% | < 3.76 | Oc1cc(O)c2c(c1)O[C@@]1(c3ccc(O)c(O)c3)Oc3cc(O)c4c(c3[C@@H]2[C@H]1O)O[C@H](c1ccc(O)c(O)c1)[C@H](O)C4 [PROANTHOCYANIDIN A2] |
| 14% | < 3.67 | CC(C)=CCC[C@H](C(=O)O)[C@@H]1CC[C@]2(C)C3=CC[C@@H]4[C@](C)(CCC(=O)[C@]4(C)CO)[C@H]3CC[C@@]12C [XANTHOCERASIC ACID] |
| 26% | < 3.67 | CC(C)=CCC[C@H](C(=O)O)[C@@H]1CC[C@]2(C)C3=CC[C@@H]4[C@](C)(CC[C@@H](O)[C@]4(C)CO)[C@H]3CC[C@@]12C |
| 53% | 3.67 | CC(C)=CCC[C@H](C(=O)O)[C@@H]1CC[C@]2(C)C3=CC[C@@H]4[C@](C)(CC[C@H](O)[C@]4(C)CO)[C@H]3CC[C@@]12C |

Continued, compound first:

| SMILES | inhibition [1] | pIC50 [2] |
| --- | --- | --- |
| CC(=O)N[C@H](C(=O)N[C@H](C(=O)N[C@@H](CC(C)C)[C@@H](O)CC(=O)N[C@@H](C)C(=O)N[C@@H](CC(C)C)[C@@H](O)CC(=O)O)C(C)C)C(C)C [ACETYLPEPSTATIN] | 100% | 6.63 |
| CC(=O)OC[C@@]1(C)C(=O)CC[C@@]2(C)[C@H]1CC=C1[C@@H]2CC[C@@]2(C)[C@H]([C@H](CCC=C(C)C)C(=O)O)CC[C@]12C | 26% | < 3.71 |
| CC(C)=CCC[C@H](C(=O)O)[C@@H]1CC[C@]2(C)C3=CC[C@H]4C(C)(C)[C@@H](O)CC[C@]4(C)[C@H]3CC[C@@]12C | 50% | 3.66 |
| CC1(C)CC[C@]2(C(=O)O)CC[C@]3(C)C(=CC[C@@H]4[C@@]5(C)CC[C@H](O)C(C)(C)[C@@H]5CC[C@]43C)[C@@H]2C1 [OLEANOLIC_ACID] | 96% | 4.66 |
| CC(C)=CCC[C@H](C(=O)O)[C@@H]1CC[C@]2(C)C3=CC[C@H]4C(C)(C)C(=O)CC[C@]4(C)[C@H]3CC[C@@]12C | 90% | 4.36 |
| C=C(CC[C@@H](C)[C@H]1CC[C@@]2(C)[C@@H]3CC[C@H]4C(C)(C)[C@@H](O)CC[C@@]45C[C@@]35CC[C@]12C)C(C)C | 19% | < 3.64 |
